Results reported in ChEMBL document CHEMBL1125409, “Synthesis and biological activity of acyclic analogues of 5,10-dideaza-5,6,7,8-tetrahydrofolic acid” (J Med Chem, 1992).

Legend:
[1] = system: CCRF-CEM; experiment: Cytotoxicity against human lymphoblastic leukemic CCRF-CEM cell line was evaluated as the concentration required for 50% inhibition of the growth of the control value; type: functional, cell-based
Procedure, shortened: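 CCRF-CEM cells in RPMI 1640 with 10% dialyzed FBS, 16 mM HEPES and 8 mM MOPS, seeded at 4.8×10⁴ cells/well. Duplicate wells got graded concentrations diluted from a 4 mg/mL DMSO stock. After 72 h (95% air/5% CO₂), cells were counted on a Coulter counter. IC50 was taken from dose-response curves as 50% growth inhibition versus control.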

[2] = system: CCRF-CEM; experiment: Compound was evaluated for reversal of growth inhibition against human lymphoblastic leukemic CCRF-CEM cells at 0.46 uM concentration and with 300 uM of AICA; type: functional
[3] = system: CCRF-CEM; experiment: Compound was evaluated for reversal of growth inhibition against human lymphoblastic leukemic CCRF-CEM cells at 0.46 uM concentration and with 5 uM of Thymidine; type: functional
[4] = system: CCRF-CEM; experiment: Compound was evaluated for reversal of growth inhibition against human lymphoblastic leukemic CCRF-CEM cells at 0.46 uM concentration and with 100 uM of hypoxanthine; type: functional
[5] = In vivo antitumor activity against 6C3HED tumor type after intraperitoneal administration of 400 mg/kg; type: functional; details: ip
Procedure, shortened: (§1)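 6C3HED lymphosarcoma: 1–2 mm³ fragments implanted sc by trocar in the axilla of syngeneic C3H mice. Dosing ip twice daily for 8 days, starting 24 h after implant. One day after the last dose, tumor volume was taken as L(W²)/2 and compared with controls to give % inhibition. Deaths over group size were recorded.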

[6] = system: Mus musculus; experiment: In vivo antitumor activity against 6C3HED tumor type was expressed as toxic deaths/total treated mice at 400 mg/kg dose; 2/10; type: ADME, organism-based; set-up: dose 400 mg/kg
[7] = system: Mus musculus; experiment: In vivo antitumor activity against […] tumor type was expressed as toxic deaths/total treated mice at 100 mg/kg dose given once daily for 10 days; 1/10; type: ADME, organism-based; set-up: dose 100 mg/kg; details: 240 h
[8] = system: Mus musculus; experiment: In vivo antitumor activity against […] tumor type was expressed as toxic deaths/total treated mice at 200 mg/kg dose given once daily for 10 days; 0/10; type: ADME, organism-based; set-up: dose 200 mg/kg; details: 240 h
[9] = system: Mus musculus; experiment: In vivo antitumor activity against […] tumor type was expressed as toxic deaths/total treated mice at 50 mg/kg dose given once daily for 10 days; 2/10; type: ADME, organism-based; set-up: dose 50 mg/kg; details: 240 h
[10] = In vivo antitumor activity against […] tumor type after intraperitoneal administration of 100 mg/kg dose given once daily for 10 days; type: functional; details: ip, 240 h
Procedure, shortened: (§2)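 C3H mammary adenocarcinoma fragments (1–2 mm³) were trocar-implanted sc axillary in syngeneic C3H mice. Treatment was ip once daily for 10 days, beginning 24 h post-implant. Tumor width and length were measured one day after the final dose, with V = L(W²)/2. Growth inhibition was calculated against untreated controls, and toxicity/total was noted.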

[11] = In vivo antitumor activity against […] tumor type after intraperitoneal administration of 200 mg/kg dose given once daily for 10 days; type: functional; details: ip, 240 h; procedure, shortened: as §2
[12] = In vivo antitumor activity against […] tumor type after intraperitoneal administration of 50 mg/kg dose given once daily for 10 days; type: functional; details: ip, 240 h; procedure, shortened: as §2
[13] = In vivo antitumor activity against lymphosarcoma tumor type after intraperitoneal administration of 100 mg/kg dose given twice daily for 8 days; type: functional; details: ip, 192 h; procedure, shortened: as §1
[14] = In vivo antitumor activity against lymphosarcoma tumor type after intraperitoneal administration of 200 mg/kg dose given twice daily for 8 days; type: functional; details: ip, 192 h; procedure, shortened: as §1
[15] = In vivo antitumor activity against lymphosarcoma tumor type after intraperitoneal administration of 50 mg/kg dose given twice daily for 8 days; type: functional; details: ip, 192 h; procedure, shortened: as §1
[16] = system: Mus musculus; experiment: In vivo antitumor activity against lymphosarcoma tumor type was expressed as toxic deaths/total treated mice at 100 mg/kg dose given twice daily for 8 days; 0/9; type: ADME, organism-based; set-up: dose 100 mg/kg; details: 192 h
[17] = system: Mus musculus; experiment: In vivo antitumor activity against lymphosarcoma tumor type was expressed as toxic deaths/total treated mice at 50 mg/kg dose given twice daily for 8 days; 0/10; type: ADME, organism-based; set-up: dose 50 mg/kg; details: 192 h
[18] = In vivo antitumor activity against C3H mammary tumor type after intraperitoneal administration of 400 mg/kg dose given once daily for 10 days; details: ip, 240 h
[19] = system: Mus musculus; experiment: In vivo antitumor activity against C3H mammary tumor type was expressed as toxic deaths/total treated mice at 400 mg/kg dose given once daily for 10 days; 2/10; details: 240 h

## Nc1nc(N)c(CCCCc2csc(C(=O)N[C@@H](CCC(=O)O)C(=O)O)c2)c(O)n1
[1]
  IC50: 142 nM

## Nc1nc(N)c(CCCCc2ccc(C(=O)N[C@@H](CCC(=O)O)C(=O)O)s2)c(O)n1
[1]
  IC50: 59 nM

## Cc1nc(N)[nH]c(=O)c1CCCCc1ccc(C(=O)N[C@@H](CCC(=O)O)C(=O)O)cc1
[1]
  IC50: 2330 nM

## Nc1nc(N)c(CCCNc2ccc(C(=O)N[C@@H](CCC(=O)O)C(=O)O)cc2)c(O)n1
[2]
  Inhibition: 55%
[3]
  Inhibition: 77%
[1]
  IC50: 198 nM
[4]
  Inhibition: 0%

## Nc1nc(O)c(CCCCc2ccc(C(=O)N[C@@H](CCC(=O)O)C(=O)O)cc2)c(O)n1
[1]
  IC50: 39800 nM

## Nc1nc(N)c(CCCCCCCCCC(=O)N[C@@H](CCC(=O)O)C(=O)O)c(O)n1
[1]
  IC50: > 47100 nM

## Nc1nc(N)c(CCCCc2ccc(C(=O)N[C@@H](CCC(=O)O)C(=O)O)cc2)c(N)n1
[1]
  IC50: 42 nM

## Nc1nc(N)c(CCCCc2ccc(C(=O)N[C@@H](CC(=O)O)C(=O)O)cc2)c(O)n1
[1]
  IC50: > 48000 nM

## Nc1nc(N)c(CCCCc2ccc(C(=O)N[C@@H](Cc3ccccc3)C(=O)O)cc2)c(O)n1
[1]
  IC50: > 44500 nM

## Nc1nc(N)c(CCCCc2ccc(C(=O)N[C@@H](CCC(=O)O)C(=O)O)cc2)c(=O)[nH]1 [DIDEAZAACYCLOTETRAHYDROFOLIC ACID]
[5]
  inhibition in vivo at 400 mg/kg: 100%
[6]
  Toxicity: 2
[7]
  Toxicity: 1
[8]
  Toxicity: 0
[9]
  Toxicity: 2
[10]
  inhibition in vivo at 100 mg/kg: 37%
[11]
  inhibition in vivo at 200 mg/kg: 36%
[12]
  inhibition in vivo at 50 mg/kg: 17%
[2]
  Inhibition: 0%
[3]
  Inhibition: 80%
[1]
  IC50: 132 nM
[13]
  inhibition in vivo at 100 mg/kg: 66%
[14]
  inhibition in vivo at 200 mg/kg: 92%
[15]
  inhibition in vivo at 50 mg/kg: 44%
[16]
  Toxicity: 0
[17]
  Toxicity: 0
[4]
  Inhibition: 0%
[18]
  inhibition in vivo at 400 mg/kg: 78%
[19]
  Toxicity: 2

## Nc1nc2c(c(=O)[nH]1)C[C@@H](CCc1ccc(C(=O)N[C@@H](CCC(=O)O)C(=O)O)cc1)CN2 [LOMETREXOL]
[1]
  IC50: 16 nM
